The source of these data is the array DNA melting data of Ke et al. (doi:10.1101/2024.01.08.574731).

The nature of series [1]: melting temperature; fluorescence melt of hairpins on a sequencing array, two-state fit, raised by 9.35 °C to match UV melts. The following applies: sodium 0.088 M. Put shortly: (§1)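 Bootstrapped two-state fits yielded melting temperature and folding enthalpy for library hairpins. Cy3 fluorescence, with annealed Cy3 and quencher oligos, was imaged on a sequenced MiSeq flow cell in 50 mM Na-HEPES pH 8.0, 25 mM NaCl in 2.5 °C steps up to 60 °C, and normalised to pre-quench Cy3 and to control constructs. Four replicates were combined by inverse variance, and fitted temperatures were raised by 9.35 °C to match UV melts.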

The nature of series [2]: folding enthalpy; higher = less favourable; fluorescence melt of hairpins on a sequencing array, two-state fit. The following applies: sodium 0.088 M. Put shortly:
as §1

On to GTCCATCCGAAAGGAGAC (((..(((....)))))), for which the Tm in series [1] amounted to 24.8 °C. Further, the folding enthalpy in series [2] is -14.8 kcal/mol.
Regarding GATCATTAGTATGATC ((((((....)))))), in series [1], the Tm came out at 45.2 °C. In addition, in series [2], the folding enthalpy was -31.8 kcal/mol.
For GCAATCGCGAAAGCGTGC (((..(((....)))))), in that order: 44 °C and -12.5 kcal/mol.
As to GGTCTTCCGAAAGGAACC (((..(((....)))))), in series [1], the Tm came to 26.5 °C. The folding enthalpy in series [2] is -10.5 kcal/mol.
For GCGCGCGAAAGCGACCGC ((((((....)))..))), in that order: 54.3 °C and -16.8 kcal/mol.
For GATTCCGAAAGGAGTATC ((((((....)))..))) the same measures were 27.1 °C and -15.7 kcal/mol.
For GATCTATCACTAGATC ((((((....)))))) the same measures were 38.6 °C and -31.9 kcal/mol.
For TTGTAGAAATACAA (((((....))))), the Tm in series [1] came out at 24.9 °C. Also, in series [2], the folding enthalpy is -6.32 kcal/mol.
For GCTGAAGCGAAAGCTAGC (((..(((....)))))) the same measures were 44.6 °C and -18.6 kcal/mol.
With GATCATGAGTATGATC ((((((....)))))), the Tm in series [1] is 46.7 °C. The folding enthalpy in series [2] is -31.1 kcal/mol.
For GATCCCCAAGGGATC ((((((...)))))) the same measures were 58.9 °C and -30.9 kcal/mol.
For GATCGTTAATACGATC ((((((....)))))) the same measures were 54.6 °C and -36.3 kcal/mol.
For GATGCCGAAAGGCAAATC ((((((....)))..))) the same measures were 35.4 °C and -10.4 kcal/mol.
On to GCGCACCGAAAGGTACGC (((.(((....))).))), for which the Tm in series [1] amounted to 64.3 °C. The folding enthalpy in series [2] is -42.3 kcal/mol.
For GCGAGGCGAAAGCCATGC ((..(((....)))..)), in that order: 58.1 °C and -17.6 kcal/mol.
Regarding GTTCGTGGAAACATGAAC ((((.((....)).)))), the Tm in series [1] worked out at 47.5 °C. Further, the folding enthalpy in series [2] was -37.7 kcal/mol.
Consider GCTTTGCGAAAGCGACGC ((.(.((....)).).)), for which, in series [1], the Tm was determined as 47.6 °C. For the same sequence, the folding enthalpy in series [2] is -15.2 kcal/mol.
In the case of GCTGGCGAAAGCCTCAGC ((((((....)))..))), in series [1], the Tm came out at 46.6 °C. Further, the folding enthalpy in series [2] is -14.7 kcal/mol.
For GCACTCGAAAGAGGTGC ((((((....))).))) the same measures were 54.4 °C and -29.1 kcal/mol.
On to GTGCACGAAAGTGCTCAC ((((((....)))..))), for which the Tm in series [1] stood at 43.3 °C. For the same sequence, the folding enthalpy in series [2] is -7.03 kcal/mol.
Take GACAACGAAAGTTATGTC ((((((....)))..))): the Tm in series [1] is 32.3 °C. In series [2], the folding enthalpy is -17.8 kcal/mol.
For GTCTCAGGAAACCGAGAC (((((.(....).))))), in that order: 45.7 °C and -30.8 kcal/mol.
GAATGGGGAAACTCATTC (((((.(....).))))): in series [1], the Tm turned out to be 40.1 °C. For the same sequence, in series [2], the folding enthalpy was -32.4 kcal/mol.
For GGCATAGGAAACCATGCC (((((.(....).))))) the same measures were 48.7 °C and -30 kcal/mol.
For GCACGGCGAAAGCCCGGC ((..(((....)))..)) the same measures were 50.1 °C and -15.4 kcal/mol.
On to GGTCGCGAAAGCGAAACC ((((((....)))..))), for which, in series [1], the Tm is 50 °C. Also, in series [2], the folding enthalpy is -11.9 kcal/mol.
For GCAGGTGGAAACACTTGC (((.(((....))).))) the same measures were 51.5 °C and -35.2 kcal/mol.
Consider GTGGAACGAAAGTTGCAC (((.(((....))).))), for which, in series [1], the Tm was 56.5 °C. The folding enthalpy in series [2] was -40.3 kcal/mol.
As for GCTGGGCGAAAGCCGAGC (((.(((....))).))), in series [1], the Tm is 58.6 °C. In addition, the folding enthalpy in series [2] was -38.5 kcal/mol.
For GATCTATTGGTAGATC ((((((....)))))), in series [1], the Tm came to 44.2 °C. Further, the folding enthalpy in series [2] was -30.4 kcal/mol.
Turning to GGTACGCGAAAGCGCACC (((.(((....))).))), in series [1], the Tm was 57.6 °C. Further, the folding enthalpy in series [2] is -28.6 kcal/mol.
For GGTTCACGAAAGTGGACC (((.(((....))).))) the same measures were 63 °C and -38 kcal/mol.
For GTGAGTGGAAACACTTAC ((.((((....)))).)), in that order: 44.8 °C and -28.8 kcal/mol.
For GGTCACCCGAAAGGGACC (((..(((....)))))) the same measures were 48.6 °C and -17.7 kcal/mol.
Consider GACGGCGAAAGCCCCGTC ((((((....)))..))), for which the Tm in series [1] is 42.8 °C. For the same sequence, the folding enthalpy in series [2] is -15.8 kcal/mol.
For the sequence GCGACCACGAAAGTGCGC (((..(((....)))))), the Tm in series [1] is 48.5 °C. The folding enthalpy in series [2] is -20.9 kcal/mol.
As to GACTTTGAAAAAAGTC ((((((....)))))), in series [1], the Tm is 48.6 °C. Moreover, the folding enthalpy in series [2] is -40.6 kcal/mol.
For GATCAGGCGACTGATC ((((((....)))))), in that order: 56.4 °C and -36.8 kcal/mol.
For GGGAGCGAAAGCTGTCCC ((((((....)))..))), in that order: 45.6 °C and -17.2 kcal/mol.
As for GATAAAGCGAAAGCTATC (((..(((....)))))), the Tm in series [1] amounted to 33.1 °C. Moreover, the folding enthalpy in series [2] is -14.2 kcal/mol.
For GACGATGGAAACATTGTC (((.(((....))).))), in that order: 47.1 °C and -35.2 kcal/mol.
For GGCAACGAAAGTTCCGCC ((((((....)))..))), in that order: 48.4 °C and -21.4 kcal/mol.
For GATCTCGCCGAGATC ((((((...)))))) the same measures were 55.2 °C and -37 kcal/mol.
On to GTATTCCGAAAGGACTAC (((.(((....))).))), for which the Tm in series [1] amounted to 38.2 °C. The folding enthalpy in series [2] is -26.4 kcal/mol.
For GCCAAGGGAAACCCTGGC ((((.((....)).)))) the same measures were 52.2 °C and -31.9 kcal/mol.
Consider GATCTCAATCGAGATC ((((((....)))))), for which, in series [1], the Tm is 52.2 °C. For the same sequence, in series [2], the folding enthalpy was -43.7 kcal/mol.
Consider GTGGCCTCGAAAGAGCAC (((..(((....)))))), for which, in series [1], the Tm turned out to be 37.4 °C. Moreover, the folding enthalpy in series [2] was -14.7 kcal/mol.
On to GATCGAGCGATCGATC ((((((....)))))), for which the Tm in series [1] amounted to 57.5 °C. Besides, the folding enthalpy in series [2] is -35.6 kcal/mol.
For GCCAGATCGAAAGATGGC (((..(((....)))))) the same measures were 48.2 °C and -27.4 kcal/mol.
For GATCCGGATTCGGATC ((((((....)))))) the same measures were 59.1 °C and -35.7 kcal/mol.
As for GGGGTTGGAAACAGCTCC ((.(.((....)).).)), in series [1], the Tm came to 37 °C. For the same sequence, the folding enthalpy in series [2] was -24.6 kcal/mol.
For GCGAAGCGAAAGCCCCGC (((..((....))..))), the Tm in series [1] worked out at 36.3 °C. The folding enthalpy in series [2] is -7.44 kcal/mol.
For GGCGAATCGAAAGATGCC (((..(((....)))))), in that order: 46.1 °C and -22.5 kcal/mol.
For GCCGGGCGAAAGCGTGGC (((..((....))..))), in that order: 65.9 °C and -36.4 kcal/mol.
For CGATCGGAAACGAGATCG ((((((....)))..))), in that order: 42.5 °C and -28.4 kcal/mol.
